High-throughput results deposited in PubChem by The Scripps Research Institute Molecular Screening Center.
Compounds with a hit are over-represented: about 1.9% of the library has one in this group of screens.
UHRF1 MBD2 ctr – UHRF1 methyl-DNA binding inhibition; UHRF1 binding to methylated oligo, TR-FRET; inhibition, % at 4.4 µM; 370,000 compounds, 0.75% hits; Q96T88; in the data active = inhibition above about 21%;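 note: UHRF1 SRA domain binding a hemimethylated CpG hairpin DNA probe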
Target sequence (Q96T88 whole entry, looked up, the tested form may be a part): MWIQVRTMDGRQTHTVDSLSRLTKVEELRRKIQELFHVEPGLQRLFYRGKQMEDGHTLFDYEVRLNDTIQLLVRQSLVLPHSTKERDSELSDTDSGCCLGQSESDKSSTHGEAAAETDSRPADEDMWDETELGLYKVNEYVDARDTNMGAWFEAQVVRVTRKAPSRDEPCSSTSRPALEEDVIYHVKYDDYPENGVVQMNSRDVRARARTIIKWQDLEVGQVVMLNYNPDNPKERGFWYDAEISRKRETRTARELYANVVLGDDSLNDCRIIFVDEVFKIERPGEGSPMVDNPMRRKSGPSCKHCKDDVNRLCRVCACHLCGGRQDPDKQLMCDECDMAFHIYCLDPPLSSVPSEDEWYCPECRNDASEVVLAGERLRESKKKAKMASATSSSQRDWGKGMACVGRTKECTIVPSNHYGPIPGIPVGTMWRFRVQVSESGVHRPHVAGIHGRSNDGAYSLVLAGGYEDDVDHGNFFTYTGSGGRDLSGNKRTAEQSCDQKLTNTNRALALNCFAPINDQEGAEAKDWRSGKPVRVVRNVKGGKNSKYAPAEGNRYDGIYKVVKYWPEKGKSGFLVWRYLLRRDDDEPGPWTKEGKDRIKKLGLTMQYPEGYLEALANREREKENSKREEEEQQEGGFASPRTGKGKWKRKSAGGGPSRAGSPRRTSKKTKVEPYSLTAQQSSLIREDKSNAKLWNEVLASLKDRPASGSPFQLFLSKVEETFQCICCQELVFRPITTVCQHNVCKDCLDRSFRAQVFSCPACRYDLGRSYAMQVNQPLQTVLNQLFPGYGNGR
TDP2 inh – blocks human TDP2 phosphodiesterase activity; O95551; recombinant TDP2, T5PNP hydrolysis, p-nitrophenol absorbance 415 nm; inhibition, % at 12.8 µM; 370,000 compounds, 0.34% hits; AID 720702;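 active = inhibition above the mean of all tested compounds plus 3 SD, set per campaign, cut at about 25% in these data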
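test system = human TDP2 enzyme | input = TDP2 enzyme at 120 nM final | medium = 50 mM Tris-HCl pH 7.5 with Mg2+, KCl, DTT, BSA | also added = T5PNP substrate, 5 mM | times = 2 h at 37 °C | technique = epi absorbance | benchmarks = high control without enzyme, low control DMSO plus TDP2 | replication = each compound tested once, singlicate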
MBD2 inh – inhibitors of human MBD2 binding to methylated oligonucleotide | TR-FRET | 370,000 compounds, 0.31% hits | Q9UBB5 | AID 686964 | inhibition, % at 4.4 µM; in the data active = inhibition above about 13%
LEDGF integ inh – blocks HIV-1 LEDGF/p75-dependent DNA integration. TR-FRET IN-LEDGF/p75 DNA integration, Eu/Cy5. inhibition, % at 3.7 µM. 370,000 compounds, 0.64% hits;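 active = inhibition above the screen-wide mean plus 3 SD, cut at about 13% in these data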;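 note: signal is the Cy5 over europium emission ratio at 671 and 618 nm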
Rin1-Abl PPI inh – inhibitors of human Rin1-Abl protein interaction. P00519+Q13671. TR-FRET Rin1/Abl binding, biochemical. inhibition, % at 7.35 µM. 360,000 compounds, 0.4% hits; in the data active = inhibition above about 5%, passing the limit was not always enough
TDP2 inh conf – confirmation of human TDP2 inhibitors. AID 743263. shares compounds with TDP2 inh. inhibition, % at 12.8 µM. recombinant human TDP2, absorbance read-out. 1,100 compounds, 22% hits; in the data active = inhibition above about 25%
IN multimer act – counter-screen for LEDGF/p75 integration inhibitors: HIV-1 integrase multimerization activators. AID 1053131. 2,000 compounds, 17% hits. activation, % at 7.7 µM. shares compounds with LEDGF integ inh. TR-FRET HIV-1 integrase multimerization, biochemical; in the data active = activation above about 8.9%
TRFRET interf – TR-FRET optical interference, LEDGF/p75 integration counter-screen; TR-FRET optical interference counterscreen, HIV-1 IN multimerization; 2,000 tested, under 10 active; AID 1053135; shares compounds with LEDGF integ inh; inhibition, % at 7.7 µM;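 active = inhibition above the mean over all tested compounds plus 3 SD, which no compound reached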
LEDGF integ conf – confirmation of HIV-1 LEDGF/p75-dependent integration inhibitors; shares compounds with LEDGF integ inh; TR-FRET LEDGF/p75-dependent HIV-1 integration, biochemical; inhibition, % at 3.7 µM; 2,000 compounds, 36% hits; AID 1053136; in the data active = inhibition above about 14%
A number is an active result; – = inactive; · = not tested or not shown; ! = repeats disagree.

SMILES	UHRF1 MBD2 ctr	TDP2 inh	MBD2 inh	LEDGF integ inh	Rin1-Abl PPI inh	TDP2 inh conf	IN multimer act	TRFRET interf	LEDGF integ conf
CCc1nnc(-n2nc(C)cc2-c2ccccc2)n1N	–	–	–	–	–	·	·	·	·
COc1cc(NCCCC(C)N)c2ncccc2c1 (configuration not stated)	–	64.2	–	30.3	–	26.9	–	–	62.7
CCc1nnc(N/N=C/c2cc(C)c(C)cc2C)n1N	–	65	–	58	–	–	–	–	–
O=c1cc(-c2cccc([N+](=O)[O-])c2)[nH][nH]1	–	71	–	22	–	–	–	–	–
CCCCNS(=O)(=O)/C=C/c1cc2c(cc1CNC(=O)OC(C)(C)C)OCO2	–	–	–	–	·	·	·	·	·
CCCC(=O)N1CCC[C@]2(CC[C@@H](CCC(=O)N(CC)CC)O2)C1	–	–	–	–	·	·	·	·	·
COc1ccc(CN(C)C(=O)C2CCCN(c3nc4ccccc4o3)C2)cc1 (configuration not stated)	–	–	–	–	·	·	·	·	·
Cc1nnc(N/N=C/c2ccccc2O)n1N	–	59	–	59	–	26	–	–	–
Cc1ccc(NC(=O)c2cnccn2)c(C)c1	–	–	–	–	–	·	·	·	·
CC(C)(C)c1ccc(/C=N/Nc2nncn2N)cc1	–	67	–	39	–	–	–	–	–
COc1ccc(OC)c(/C=N/Nc2nncn2/N=C/c2cc(OC)ccc2OC)c1	–	66.9	–	38.8	–	–	–	–	–
COc1ccc2c(c1)Cc1sc(NC(=O)c3ccco3)nc1-2	–	64.3	–	37.7	–	–	–	–	–
CSc1ccc(/C=N\Nc2nncn2N)cc1	–	64	–	40	–	–	–	–	–
COc1cc(-c2[nH]nc3c2C(c2ccco2)C(C#N)=C(N)O3)cc(OC)c1OC (configuration not stated)	–	42	–	16	–	–	–	–	–
CCN(CCO)c1ccc(NC(=S)Nc2cccc(S(=O)(=O)N(C)C)c2)cc1	–	36	–	24	–	–	–	–	–
O=C(Nc1ccc2ncccc2c1)c1cc(-c2ccc(Cl)cc2)nc2ccccc12	–	–	–	–	·	·	·	·	·
O=C(NC1CCCC1)C1CSCCS(=O)(=O)N1Cc1ccc(F)cc1 (configuration not stated)	–	–	–	–	·	·	·	·	·
CC(=O)NC1C(=O)N(CCN2CCOCC2)c2ccc(Br)cc21 (configuration not stated)	–	44	–	16	–	36	–	–	37
CC(C)(C)c1cc(=O)n(-c2ccccc2)[nH]1	–	85	–	22	13	89	–	–	–
CCn1c(SCC(=O)NN=Cc2ccc(C(=O)O)cc2)nc2ccccc21	–	–	–	–	·	·	·	·	·
CC(=O)N1CCN(c2cc(C)nc3nc(C)nn23)CC1	–	–	–	–	·	·	·	·	·
COc1ccc(NC(=O)CSc2nnc(-c3ccccn3)n2N)cc1Cl	–	–	–	–	–	·	·	·	·
COc1ccc(-c2ccc3c(n2)CCCN3S(=O)(=O)c2ccccc2)cc1	–	–	–	–	·	·	·	·	·
COc1cc(N)c2ncccc2c1OC	–	46	–	27	–	–	–	–	–
CCOc1cc(/C=N/Nc2nnc(C)n2N)ccc1O	–	48	–	66	–	–	–	–	–
SMILES	UHRF1 MBD2 ctr	TDP2 inh	MBD2 inh	LEDGF integ inh	Rin1-Abl PPI inh	TDP2 inh conf	IN multimer act	TRFRET interf	LEDGF integ conf
CCOc1cc(N2CCOCC2)c(OCC)cc1NC(=O)CSc1ncccc1C(=O)O	–	30	–	29	–	–	–	–	–
C[C@H]1/C=C/CC(=O)N[C@@H](c2ccccc2)[C@@H](C)/C=C/CC(=O)N[C@H]1c1ccccc1	–	–	–	–	·	·	·	·	·
O=C(c1cncnc1)N1CCC(n2nnc3ncccc32)CC1	–	–	–	–	·	·	·	·	·
CN1CCN(C2=C(Cl)C(=O)c3ccccc3C2=O)CC1	–	69	–	34	–	80	–	–	73
CC(=O)NC1CCCCN(C(C)C)C1=O (configuration not stated)	–	–	–	–	·	·	·	·	·
Cc1cc(C(=O)N/N=C/C=C/c2ccccc2)n[nH]1	–	–	–	–	–	·	·	·	·
Cc1cccc(/C=N/NC(=O)C(C)Nc2cccc3ccccc23)n1 (configuration not stated)	–	67.2	–	31.8	–	–	–	–	–
CCC(CNc1cc(OC)cc2cccnc12)NC1CCCCC1 (configuration not stated)	–	79.1	–	57.9	–	24.7	–	–	75.9
CCc1nnc(N/N=C/c2c(F)cccc2Cl)n1N	–	58	–	57	–	–	–	–	–
O=C(CNc1cccc2ccccc12)N/N=C/C=C/c1ccco1	–	–	–	–	–	·	·	·	·
CCOCCCNC(=O)Cn1cc2c(n1)CCCCC2	–	–	–	–	–	·	·	·	·
C[c-]1[c-](C)[c-](C)[c-](C)[c-]1C.[Fe].c1cc2nccc(N3CCCC3)[c-]2c1 (configuration not stated)	–	34	–	20!	–	26!	–	–	49
Fc1ccc(Nc2cncc(-c3ccsc3)c2)cc1Cl	–	81	–	38	–	52	–	–	16
NC1=C(Cl)C(=O)c2ccc(S(N)(=O)=O)cc2C1=O	–	76	–	29	–	74	12	–	76
CCOC(=O)/C(C#N)=C1/C=CN(Cc2ccccc2)C=N1	–	–	–	–	–	·	·	·	·
Cc1nnc(N/N=C/c2c(Cl)cccc2Cl)n1N	–	52	–	35	–	–	–	–	–
COP(=O)(OC)C(Cc1ccccc1)NC(=O)CNC(=O)OCc1ccccc1 (configuration not stated)	–	–	–	–	·	·	·	·	·
CCCCCCCCN1CN2Cc3cc(OC)ccc3C2CS1(=O)=O (configuration not stated)	–	–	–	–	·	·	·	·	·
O=c1cc(-c2ccccc2)[nH]n1-c1ccccc1	–	76	–	37	–	–	–	–	–
COc1cccc(CCNS(=O)(=O)c2c(C)n[nH]c2C)c1	–	–	–	–	·	·	·	·	·
CC(C)(C)C1CCC(=O)N(CCSc2ccccc2)CC1 (configuration not stated)	–	–	–	–	–	·	·	·	·
O=c1[nH]c(Nc2ccccc2Cl)cc2ccccc12	–	71	–	30	–	43	–	–	30
NC1=C(Cl)C(=O)c2ccccc2C1=O	–	–	–	–	–	·	·	·	·
CC1CCN(c2ccc(/C=N\Nc3nncn3N)cc2[N+](=O)[O-])CC1	–	79	–	47	–	–	–	–	–
